{"source": "ChEMBL document CHEMBL1129737", "about": "“Mechanism of selective incorporation of the melanoma seeker 2-thiouracil into growing melanin” (1996)", "key": {"Mus musculus [1]": {"species_on_record": "Mus musculus", "assay": "HPCL quantitation of resulting degradation product, pyrrole-2,3,5-tricarboxylic acid (PTCA) content after tumor isolation at 30 min of assay", "type": "functional, organism-based", "summary_of_the_method": "(§1)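 B16 tumours were grown s.c. in female C57Bl/6 mice, which were given 10 μCi [2-14C]TU two weeks later. At each time point, melanosomes were isolated by sucrose density gradient ultracentrifugation. 4 mg was oxidized with alkaline H2O2 (1 M NaOH, 30% H2O2) for 3 h at 25 °C. PTCA was quantified by HPLC with 280 nm detection and expressed per mg.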"}, "Mus musculus [2]": {"tested_on": "Mus musculus", "assay": "Absorbance at 350 nM of a solution of melanosomes […] from tumor after ip injection at 30 min of assay as a measure of pigment content of tissue", "type": "functional"}, "Mus musculus [3]": {"species_on_record": "Mus musculus", "assay": "HPCL quantitation of resulting degradation product, pyrrole-2,3,5-tricarboxylic acid (PTCA) content after tumor isolation at 0 min of assay", "type": "functional, organism-based", "summary_of_the_method": "as §1"}, "Mus musculus [4]": {"tested_on": "Mus musculus", "assay": "Absorbance at 350 nM of a solution of melanosomes obtained by treatment in hot alkali from tumor after ip injection at 90 min of assay as a measure of pigment content of tissue", "type": "functional"}, "Mus musculus [5]": {"tested_on": "Mus musculus", "assay": "Absorbance at 350 nM of a solution of melanosomes obtained by treatment in hot alkali from tumor after ip injection at 180 min of assay as a measure of pigment content of tissue", "type": "functional"}, "Mus musculus [6]": {"tested_on": "Mus musculus", "assay": "Specific Incorporation (cpm/mg of melanin) of melanin after isolation from tumor after ip injection at 90 min of assay", "type": "functional", "summary_of_the_method": "(§2)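 Mice (female C57Bl/6, s.c. B16 melanoma, two weeks) received 10 μCi [2-14C]TU and were euthanized at the noted times. Tumours were weighed, frozen, homogenized in 1% acetic acid–ethanol (30:70) and centrifuged. Melanosomal melanin was purified on a sucrose density gradient, dried to constant weight, and radioactivity was expressed as cpm/mg melanin.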"}, "Mus musculus [7]": {"species_on_record": "Mus musculus", "assay": "HPCL quantitation of resulting degradation product, pyrrole-2,3,5-tricarboxylic acid (PTCA) content after tumor isolation at 180 min of assay", "type": "functional, organism-based", "summary_of_the_method": "as §1"}, "Mus musculus [8]": {"tested_on": "Mus musculus", "assay": "Specific Incorporation (cpm/mg of melanin) of melanin after isolation from tumor after ip injection at 180 min of assay", "type": "functional", "summary_of_the_method": "as §2"}, "Mus musculus [9]": {"tested_on": "Mus musculus", "assay": "Absorbance at 350 nM of a solution of melanosomes obtained by treatment in hot alkali from tumor after ip injection at 0 min of assay as a measure of pigment content of tissue", "type": "functional"}, "Mus musculus [10]": {"species_on_record": "Mus musculus", "assay": "HPCL quantitation of resulting degradation product, pyrrole-2,3,5-tricarboxylic acid (PTCA) content after tumor isolation at 90 min of assay", "type": "functional, organism-based", "summary_of_the_method": "as §1"}, "Mus musculus [11]": {"tested_on": "Mus musculus", "assay": "Specific Incorporation (cpm/mg of melanin) of melanin after isolation from tumor after ip injection at 30 min of assay", "type": "functional", "summary_of_the_method": "as §2"}}}
{"smiles": "O=c1cc[nH]c(=S)[nH]1", "note": "[THIOURACIL]", "values": [{"measurement": "Concentration", "setting": "Mus musculus [1]", "value": 493, "unit": "ng/mg"}, {"measurement": "Activity", "setting": "Mus musculus [2]", "value": 0.032}, {"measurement": "Concentration", "setting": "Mus musculus [3]", "value": 1120, "unit": "ng/mg"}, {"measurement": "Activity", "setting": "Mus musculus [4]", "value": 0.036}, {"measurement": "Activity", "setting": "Mus musculus [5]", "value": 0.043}, {"measurement": "Specific incorporation", "setting": "Mus musculus [6]", "value": "2600 c.p.m. (mg of melanin)-1"}, {"measurement": "Concentration", "setting": "Mus musculus [7]", "value": 589, "unit": "ng/mg"}, {"measurement": "Specific incorporation", "setting": "Mus musculus [8]", "value": "2300 c.p.m. (mg of melanin)-1"}, {"measurement": "Activity", "setting": "Mus musculus [9]", "value": 0.071}, {"measurement": "Concentration", "setting": "Mus musculus [10]", "value": 560, "unit": "ng/mg"}, {"measurement": "Specific incorporation", "setting": "Mus musculus [11]", "value": "2500 c.p.m. (mg of melanin)-1"}]}
